# Legend:
# Rattus norvegicus [1] = test: Tested for hypolipidemic activity in male rats, cholesterol was determined in serum at 20 mg/kg; format: functional
# Procedure, shortened: (§1)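 Groups of eight male Wistar rats (200–230 g) dosed orally in PEG 400, either daily for 7 days (killed 24 h after the last dose) or for 4 days with a second dose on day 4 (killed 16 h later). Fasted 16 h. Paired sera pooled, lipoproteins separated by ultracentrifugation (1.006 and 1.040 g/cm³), HDL taken as the infranatant. Cholesterol measured enzymatically; % vs vehicle, mean ± SEM of four pools.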
# Rattus norvegicus [2] = test: Hypolipidemic activity was determined in male rats, and high-density lipoprotein level was determined at 20 mg/kg; format: functional
# Procedure, shortened: (§2)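 Male Wistar rats (200–230 g), eight per group, were dosed orally in PEG 400 at 8 a.m. for 4 days, plus a second dose at 4 p.m. on day 4. Rats were fasted 16 h and killed 16 h after the last dose. Sera from pairs of rats were pooled. LDL (up to 1.040 g/cm³) was separated by ultracentrifugation and the HDL infranatant taken. Cholesterol was measured enzymatically. Results are % versus vehicle control, mean ± SEM of four pools, Student's t test.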
# Rattus norvegicus [3] = test: Hypolipidemic activity was determined in male rats, and low-density lipoprotein level was determined at 20 mg/kg; format: functional; procedure, shortened: as §2
# Staphylococcus aureus = test: Antibacterial activity against Staphylococcus aureus 10B; format: functional
# Procedure, shortened: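 Agar dilution on DST agar with 2-fold drug dilutions. Inoculum of 10⁴ viable S. aureus 10B was taken from liquid-nitrogen stock, thawed 30 min and not subcultured. It was applied by multipoint replicator and incubated overnight at 37 °C. MIC is the lowest concentration inhibiting growth relative to control cultures.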
# Rattus norvegicus [4] = test: Tested for hypolipidemic activity in male rats, cholesterol was determined in serum at 10 mg/kg; format: functional; procedure, shortened: as §1
# Rattus norvegicus [5] = test: Hypolipidemic activity was determined in male rats, and high-density lipoprotein level was determined at 10 mg/kg; format: functional; procedure, shortened: as §2
# Rattus norvegicus [6] = test: Hypolipidemic activity was determined in male rats, and low-density lipoprotein level was determined at 10 mg/kg; format: functional; procedure, shortened: as §2
# [7] = Inhibitory activity against RNA polymerase was determined; parameters: species or system Escherichia coli
# Procedure, shortened: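 E. coli DNA-dependent RNA polymerase inhibition measured in vitro on ether-extracted, permeabilized E. coli cells.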
# Rattus norvegicus [8] = test: Hypolipidemic activity was determined by measuring the % serum HDL in hypercholesterolemic RICO rat at a dose of 10 mg/kg; format: functional, organism-based; parameters: dose 10 mg/kg
# Procedure, shortened: (§3)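 Genetically hypercholesterolemic RICO rats (Tif:RAI,f,SPF) were dosed orally for 7 days. Sera were collected after a 16 h fast and pooled in pairs. LDL (1.006–1.040 g/cm³) and HDL infranatant were separated by ultracentrifugation. Cholesterol and triglycerides were measured enzymatically. Results are % change versus vehicle control, mean ± SEM of four pools.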
# Rattus norvegicus [9] = test: Hypolipidemic activity was determined by measuring the % serum HDL in hypercholesterolemic RICO rat at a dose of 3 mg/kg; format: functional, organism-based; parameters: dose 3 mg/kg; procedure, shortened: as §3
# Rattus norvegicus [10] = test: Hypolipidemic activity was determined by measuring the % serum HDL in hypercholesterolemic RICO rat at a dose of 30 mg/kg; format: functional, organism-based; parameters: dose 30 mg/kg; procedure, shortened: as §3
# Rattus norvegicus [11] = test: Hypolipidemic activity was determined by measuring the % serum HDL in normal rat at a dose of 1 mg/kg; format: functional, organism-based; parameters: dose 1 mg/kg
# Procedure, shortened: (§4)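 Normal male Wistar rats (200–230 g), eight per group, were dosed orally in PEG 400 once daily for 7 days. They were fasted 16 h and killed 24 h after the last dose. Serum from pairs was pooled and LDL/HDL fractions were ultracentrifuged. Cholesterol and triglycerides were measured enzymatically. Results are % versus vehicle control, mean ± SEM of four pools, Student's t test.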
# Rattus norvegicus [12] = test: Hypolipidemic activity was determined by measuring the % serum HDL in normal rat at a dose of 3 mg/kg; format: functional, organism-based; parameters: dose 3 mg/kg; procedure, shortened: as §4
# Rattus norvegicus [13] = test: Hypolipidemic activity was determined by measuring the % serum HDL in normal rat at a dose of 30 mg/kg; format: functional, organism-based; parameters: dose 30 mg/kg; procedure, shortened: as §4
# Rattus norvegicus [14] = test: Hypolipidemic activity was determined by measuring the % serum cholesterol in hypercholesterolemic RICO rat at a dose of 10 mg/kg; format: functional, organism-based; parameters: dose 10 mg/kg; procedure, shortened: as §3
# Rattus norvegicus [15] = test: Hypolipidemic activity was determined by measuring the % serum cholesterol in hypercholesterolemic RICO rat at a dose of 3 mg/kg; format: functional, organism-based; parameters: dose 3 mg/kg; procedure, shortened: as §3
# Rattus norvegicus [16] = test: Hypolipidemic activity was determined by measuring the % serum cholesterol in hypercholesterolemic RICO rat at a dose of 30 mg/kg; format: functional, organism-based; parameters: dose 30 mg/kg; procedure, shortened: as §3
# Rattus norvegicus [17] = test: Hypolipidemic activity was determined by measuring the % serum cholesterol in normal rat at a dose of 1 mg/kg; format: functional, organism-based; parameters: dose 1 mg/kg; procedure, shortened: as §4
# Rattus norvegicus [18] = test: Hypolipidemic activity was determined by measuring the % serum cholesterol in normal rat at a dose of 10 mg/kg; format: functional, organism-based; parameters: dose 10 mg/kg; procedure, shortened: as §4
# Rattus norvegicus [19] = test: Hypolipidemic activity was determined by measuring the % serum cholesterol in normal rat at a dose of 3 mg/kg; format: functional, organism-based; parameters: dose 3 mg/kg; procedure, shortened: as §4
# Rattus norvegicus [20] = test: Hypolipidemic activity was determined by measuring the % serum cholesterol in normal rat at a dose of 30 mg/kg; format: functional, organism-based; parameters: dose 30 mg/kg; procedure, shortened: as §4
# Rattus norvegicus [21] = test: Hypolipidemic activity was determined by measuring the % serum LDL-cholesterol in hypercholesterolemic RICO rat at a dose of 10 mg/kg; format: functional, organism-based; parameters: dose 10 mg/kg; procedure, shortened: as §3
# Rattus norvegicus [22] = test: Hypolipidemic activity was determined by measuring the % serum LDL-cholesterol in hypercholesterolemic RICO rat at a dose of 3 mg/kg; format: functional, organism-based; parameters: dose 3 mg/kg; procedure, shortened: as §3
# Rattus norvegicus [23] = test: Hypolipidemic activity was determined by measuring the % serum LDL-cholesterol in hypercholesterolemic RICO rat at a dose of 30 mg/kg; format: functional, organism-based; parameters: dose 30 mg/kg; procedure, shortened: as §3
# Rattus norvegicus [24] = test: Hypolipidemic activity was determined by measuring the % serum LDL in normal rat at a dose of 1 mg/kg; format: functional, organism-based; parameters: dose 1 mg/kg; procedure, shortened: as §4
# Rattus norvegicus [25] = test: Hypolipidemic activity was determined by measuring the % serum LDL in normal rat at a dose of 10 mg/kg; format: functional, organism-based; parameters: dose 10 mg/kg; procedure, shortened: as §4
# Rattus norvegicus [26] = test: Hypolipidemic activity was determined by measuring the % serum LDL in normal rat at a dose of 3 mg/kg; format: functional, organism-based; parameters: dose 3 mg/kg; procedure, shortened: as §4
# Rattus norvegicus [27] = test: Hypolipidemic activity was determined by measuring the % serum LDL in normal rat at a dose of 30 mg/kg; format: functional, organism-based; parameters: dose 30 mg/kg; procedure, shortened: as §4
# Rattus norvegicus [28] = test: Hypolipidemic activity was determined by measuring the % serum triglycerides in normal rat at a dose of 3 mg/kg; format: functional, organism-based; parameters: dose 3 mg/kg; procedure, shortened: as §4
# Rattus norvegicus [29] = test: Hypolipidemic activity was determined by measuring the % serum triglycerides in normal rat at a dose of 30 mg/kg; format: functional, organism-based; parameters: dose 30 mg/kg; procedure, shortened: as §4
# Rattus norvegicus [30] = test: Hypolipidemic activity was determined by measuring the % serum triglycerides in hypercholesterolemic RICO rat at a dose of 10 mg/kg; format: functional, organism-based; parameters: dose 10 mg/kg; procedure, shortened: as §3
# Rattus norvegicus [31] = test: Hypolipidemic activity was determined by measuring the % serum triglycerides in hypercholesterolemic RICO rat at a dose of 3 mg/kg; format: functional, organism-based; parameters: dose 3 mg/kg; procedure, shortened: as §3
# Rattus norvegicus [32] = test: Hypolipidemic activity was determined by measuring the % serum triglycerides in hypercholesterolemic RICO rat at a dose of 30 mg/kg; format: functional, organism-based; parameters: dose 30 mg/kg; procedure, shortened: as §3
# Rattus norvegicus [33] = test: Hypolipidemic activity was determined by measuring the % serum triglycerides in normal rat at a dose of 1 mg/kg; format: functional, organism-based; parameters: dose 1 mg/kg; procedure, shortened: as §4
# Rattus norvegicus [34] = test: Hypolipidemic activity was determined by measuring the % serum triglycerides in normal rat at a dose of 10 mg/kg; format: functional, organism-based; parameters: dose 10 mg/kg; procedure, shortened: as §4
# Rattus norvegicus [35] = test: Hypolipidemic activity was determined by measuring the % serum HDL in normal rat at a dose of 10 mg/kg; format: functional, organism-based; parameters: dose 10 mg/kg; procedure, shortened: as §4
structure (smiles),measurement,setting,value
COC1/C=C/OC2(C)Oc3c(C)c(O)c4c(O)c(c(N5CCC(C(C)C)CC5)c(O)c4c3C2=O)NC(=O)/C(C)=C\C=C\C(C)C(O)C(C)C(O)C(C)C(OC(C)=O)C1C (configuration not stated),Activity,Rattus norvegicus [1],-61%
same,Activity,Rattus norvegicus [2],-61%
same,Activity,Rattus norvegicus [3],-54%
same,MIC,Staphylococcus aureus,< 0.1 µg/mL
COC1/C=C/OC2(C)Oc3c(C)c(O)c4c(O)c(c(N5CCN(Cc6c(C)cc(C)cc6C)CC5)c(O)c4c3C2=O)NC(=O)/C(C)=C\C=C\C(C)C2OC(C)(C)OC(C2C)C(C)C(OC(C)=O)C1C (configuration not stated),Activity,Rattus norvegicus [4],-14%
same,Activity,Rattus norvegicus [5],-27%
same,Activity,Rattus norvegicus [6],-6%
same,MIC,Staphylococcus aureus,8 µg/mL
COC1/C=C/OC2(C)Oc3c(C)c(O)c4c(O)c(c(N5CCN(Cc6c(C)cc(C)cc6C)CC5)c(O)c4c3C2=O)NC(=O)/C(C)=C\C=C\C(C)C(O)C(C)C(O)C(C)C(OC(C)=O)C1C (configuration not stated),Activity,Rattus norvegicus [4],-35%
same,Activity,Rattus norvegicus [1],-63%
same,Activity,Rattus norvegicus [5],-38%
same,Activity,Rattus norvegicus [2],-58%
same,Activity,Rattus norvegicus [6],-43%
same,Activity,Rattus norvegicus [3],-79%
same,IC50,[7],0.3 µg/mL
same,Serum HDL-cholesterol,Rattus norvegicus [8],-30%
same,Serum HDL-cholesterol,Rattus norvegicus [9],-7%
same,Serum HDL-cholesterol,Rattus norvegicus [10],-72%
same,Serum HDL-cholesterol,Rattus norvegicus [11],-8%
same,Serum HDL-cholesterol,Rattus norvegicus [12],-14%
same,Serum HDL-cholesterol,Rattus norvegicus [13],-69%
same,Serum cholesterol,Rattus norvegicus [14],-30%
same,Serum cholesterol,Rattus norvegicus [15],-8%
same,Serum cholesterol,Rattus norvegicus [16],-65%
same,Serum cholesterol,Rattus norvegicus [17],0%
same,Serum cholesterol,Rattus norvegicus [18],-42%
same,Serum cholesterol,Rattus norvegicus [19],-11%
same,Serum cholesterol,Rattus norvegicus [20],-72%
same,Serum LDL-cholesterol,Rattus norvegicus [21],-42%
same,Serum LDL-cholesterol,Rattus norvegicus [22],-29%
same,Serum LDL-cholesterol,Rattus norvegicus [23],-68%
same,Serum LDL-cholesterol,Rattus norvegicus [24],-11%
same,Serum LDL-cholesterol,Rattus norvegicus [25],-53%
same,Serum LDL-cholesterol,Rattus norvegicus [26],-28%
same,Serum LDL-cholesterol,Rattus norvegicus [27],-64%
same,Serum triglyceride,Rattus norvegicus [28],-3%
same,Serum triglyceride,Rattus norvegicus [29],-50%
same,Serum triglyceride,Rattus norvegicus [30],-17%
same,Serum triglyceride,Rattus norvegicus [31],8%
same,Serum triglyceride,Rattus norvegicus [32],-55%
same,Serum triglyceride,Rattus norvegicus [33],11%
same,Serum triglyceride,Rattus norvegicus [34],-18%
same,MIC,Staphylococcus aureus,0.01 µg/mL
same,Serum HDL-cholesterol,Rattus norvegicus [35],-46%
COC1/C=C/OC2(C)Oc3c(C)c(O)c4c(O)c(c(N5CCN(Cc6c(C)cc(C)cc6C)CC5)c(O)c4c3C2=O)NC(=O)/C(C)=C\C=C\C(C)C(O)C(C)C(=O)C(C)C(OC(C)=O)C1C (configuration not stated),Activity,Rattus norvegicus [4],-18%
same,Activity,Rattus norvegicus [5],-23%
same,Activity,Rattus norvegicus [6],-1%
same,MIC,Staphylococcus aureus,2 µg/mL
COC1CCOC2(C)Oc3c(C)c(O)c4c(O)c(c(N5CCN(Cc6c(C)cc(C)cc6C)CC5)c(O)c4c3C2=O)NC(=O)C(C)CCCC(C)C(O)C(C)C(O)C(C)C(OC(C)=O)C1C (configuration not stated),Activity,Rattus norvegicus [4],-30%
same,Activity,Rattus norvegicus [5],-27%
same,Activity,Rattus norvegicus [6],-32%
same,IC50,[7],8 µg/mL
same,MIC,Staphylococcus aureus,2 µg/mL
COC1/C=C/OC2(C)Oc3c(C)c(O)c4c(O)c(c(N5CCC(C)CC5)c(O)c4c3C2=O)NC(=O)/C(C)=C\C=C\C(C)C(O)C(C)C(O)C(C)C(OC(C)=O)C1C (configuration not stated),Activity,Rattus norvegicus [1],-23%
same,Activity,Rattus norvegicus [2],-30%
same,Activity,Rattus norvegicus [3],23%
same,MIC,Staphylococcus aureus,< 0.1 µg/mL

# Reference: ChEMBL document CHEMBL1125042, “Hypolipidemic activity of rifamycin derivatives” (J Med Chem, 1990)
